MrgX1 agonist – activates human MrgX1 receptor signaling; MrgX1-HEK293 cells, Fluo-4 calcium fluorescence, agonist mode; stronger effect = higher value; B-score at 10 µM; 0.44% of 310,000 active;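 active = calcium response B-score plate-corrected fluorescence ratio at least 3 library SD, with starting fluorescence B-score inside 5 SD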
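System: HEK293 cells stably expressing human MrgX1 receptor; Dosing: test compound in the initial addition of three; Schedule: overnight plating, then 30 min 37 °C plus 30 min room-temperature dye loading; Detection: kinetic calcium dye fluorescence, Fluo-4 NW; Controls: per-plate positive and negative controls for Z′ factor.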
MrgX1 antagonist – human MrgX1 receptor antagonism, primary screen; Q96LB2; 1.3% of 310,000 active; MRGX1-HEK293 calcium flux, Fluo-4, BAM8-22 antagonism; stronger effect = lower value; B-score at 10 µM;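 active = calcium-response B-score plate-corrected more than 3 library SD below zero, starting fluorescence within 5 deviations, no agonist response on first addition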;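 note: peak minus trough fluorescence over baseline after final BAM8-22 challenge near maximal dose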
MrgX1 allo act – allosterically activates human MrgX1 receptor signaling; AID 588675; MrgX1-HEK293, Fluo-4 calcium flux, FDSS; stronger effect = higher value; B-score at 10 µM; 0.63% of 310,000 active;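 active = plate-corrected calcium response at least 3 library SD above typical, normal starting fluorescence, not activating the receptor alone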;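 note: compound read alongside a low EC10 to EC30 dose of BAM8-22 agonist; peak minus trough fluorescence over baseline measured at the second addition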
Cl transport mod – modulators of human KCC2 chloride dependent transport. KCC2 cells, thallium flux FluoZin-2 fluorescence. B-score of Tl+ flux slope (higher = more flux/activation; lower = inhibition) at 10 µM. 2.2% of 190,000 active. AID 1456. Q9H2X9;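 active = thallium flux slope and its plate-corrected score both differing from the plate sample mean at a set confidence after two filtering rounds, in either direction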;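 note: slope of fluorescence scaled to starting intensity during 10 to 20 s after thallium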
RGS4 act – RGS4 potentiation or activation; HEK293 M3R/inducible RGS4, carbachol calcium flux Fluo4; stronger effect = lower value; B-score at 10 µM; 0.92% of 310,000 active;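 active = B-score of the integrated calcium signal more than 4 SD below the library mean, with starting fluorescence not abnormally high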;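 note: negative B-score means reduced calcium response which marks RGS4 activation or potentiation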
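System – HEK293 FlpIn-TREx cells, stable M3R, doxycycline-inducible RGS4 · Reagent – ECmax carbachol challenge · Times – compound preincubation 20 min at room temperature before agonist · Technique – Fluo4 fluorescence kinetic imaging of calcium · Measure – B score of integrated Fluo4 ratio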
RGS4 block – inhibitors of human RGS4. 0.45% of 310,000 active. B-score at 10 µM. P49798. HEK293 M3R/RGS4 inducible, Fluo-4 calcium flux; stronger effect = higher value; triggered by carbachol at its EC20;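 active = B-score, a plate-corrected calcium signal, over three deviations above library mean, with baseline fluorescence within five deviations of library mean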;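 note: RGS4 expression induced by doxycycline in cells with stable M3 receptor; B-score is computed from the integrated fluorescence ratio over baseline after carbachol; higher B-score means a larger calcium signal and so more RGS4 inhibition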
KCC2 sec1 – KCC2 (human) modulation, secondary assay | shares compounds with Cl transport mod | HEK293-KCC2, thallium flux, FluoZin2 fluorescence; stronger effect = higher value | normalised thallium flux (F/F0 slope) at 10 µM | 15% of 3,700 active;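 active = thallium flux slope above the same plate's solvent-only control mean plus 3 SD; inconclusive = the two replicate wells disagree; inactive = no significant difference from solvent-only control wells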
KCC2 bumet counter – bumetanide-insensitive thallium flux in KCC2 cells with ouabain, counter-screen; HEK293-KCC2 + bumetanide/ouabain, thallium flux FluoZin2; stronger effect = higher value; shares compounds with Cl transport mod; 49% of 3,700 active; normalized thallium flux at 10 µM;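 active = thallium entry rate above the same plate's blocked-transporter control wells by more than 3 SD; inconclusive = the two repeat wells disagree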;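 note: raw slope of fluorescence over initial fluorescence between 10 and 20 s after thallium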
KCC2 sec2 – confirmation of human KCC2 transport modulators. AID 1715. normalized thallium flux at 10 µM. 23% of 3,700 active. shares compounds with Cl transport mod. HEK293-KCC2, thallium flux FluoZin2 fluorescence; actives lie on both sides; F/F0 rise rate, 10–20 s post-thallium;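 active = thallium flux slope more than 3 SD above or below the plate's solvent-only control mean, mostly below; inconclusive = the two repeat wells disagreed; inactive = no significant shift from solvent-only controls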;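 note: raw slope with 0.1% DMSO as baseline and bumetanide as block control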
HEK293 Tl flux – counter-screen for KCC2 modulators: effect in parental HEK293 cells; shares compounds with Cl transport mod; thallium flux FluoZin2, ouabain; baseline-ratio fluorescence slope, 10–20 s after thallium; thallium flux rate (normalised fluorescence) at 10 µM; 46% of 3,700 active;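 active = thallium flux rate significantly above the same plate's solvent-only control wells, beyond their mean plus 3 SD; inconclusive = the two replicate wells gave conflicting results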
KCC2 ouabain – modulates human KCC2 on retest with ouabain; shares compounds with Cl transport mod; HEK293-KCC2, thallium flux FluoZin2 fluorescence; bidirectional: low = inhibitor, high = activator; raw Tl+ flux slope (below DMSO = inhibition, above = activation) at 10 µM; 48% of 3,700 active;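 active = thallium flux slope beyond 3 SD from same-plate DMSO control mean in most replicates, usually higher, sometimes lower; inconclusive = repeat tests gave conflicting results; inactive = no significant difference from controls in most replicates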;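 note: slope of initial-normalized fluorescence between seconds 10 and 20 after thallium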
HEK counter2 – counter-screen for KCC2 modulators: effect in parental HEK293 cells | AID 1718 | shares compounds with Cl transport mod | 33% of 3,700 active | thallium flux FluoZin-2 fluorescence slope | thallium flux slope at 10 µM;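 active = thallium flux slope above the same plate's solvent-control mean plus 3 SD in both duplicate wells; inconclusive = duplicate wells that disagreed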;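 note: run without ouabain in cells lacking the KCC2 cotransporter; slope of fluorescence scaled to its starting value between 10 and 20 s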
Active calls of the source: *; i = inactive; u = inconclusive; x = no result shown. This is a sample that favours compounds with a hit; in the whole collection about 4.7% have one here.

SMILES	MrgX1 agonist	MrgX1 antagonist	MrgX1 allo act	Cl transport mod	RGS4 act	RGS4 block	KCC2 sec1	KCC2 bumet counter	KCC2 sec2	HEK293 Tl flux	KCC2 ouabain	HEK counter2
COC(=O)c1cnn(-c2ccccc2)c1/C=N/NC(=S)Nc1ccccc1	i	i	i	9.21*	i	i	0.00941	0.0191*	0.0301	0.0119*	0.0293*	0.0104
CC(=O)c1cccc(NC(=S)NC(=O)c2ccc(C)cc2Cl)c1	i	i	i	21.1*	i	i	0.00582	0.0619*	u	0.0186*	0.0359*	0.0186*
C=CCNC(=O)C1CCN(c2c([N+](=O)[O-])cc(C(F)(F)F)cc2[N+](=O)[O-])CC1	i	i	i	x	i	i	0.0109	0.00648	0.0294	0.0077	0.0297	u
O=S(=O)(NCCSc1ccccc1)c1ccc2c(c1)OCCO2	i	i	i	x	i	i	u	0.00461	0.0323	0.00626	u	0.0107
CC1CN(/C=C/C=O)C(C)CC1OC(=O)c1ccccc1 (configuration not stated)	i	i	i	x	i	i	x	x	x	x	x	x
O=C(Nc1nc2c(s1)CN(Cc1ccccc1)CC2)c1cccc(S(=O)(=O)N2CCc3ccccc32)c1	i	i	i	3.42*	i	i	0.00453*	0.0015*	0.0207*	0.00509*	0.0126*	0.00789*
Oc1ccc(NC(=S)N=Nc2c(O)[nH]c3ccccc23)cc1	i	i	i	-1.7	i	i	x	x	x	x	x	x
CC(=O)c1cccc(NC(=S)NC(=O)c2ccccc2Cl)c1	i	i	i	5.36*	i	i	0.00802	0.0258*	0.0337	0.0169*	0.0278*	0.0129*
CCOC(=O)CC(=O)COc1nc2cc3c(nc2o1)CCCC3	i	i	i	x	i	i	x	x	x	x	x	x
CC(C)Cc1ccc(C(C)NC(=O)Cc2ccc(S(=O)(=O)N3CCOCC3)s2)cc1 (configuration not stated)	i	i	i	x	i	i	x	x	x	x	x	x
CC(Oc1ccccc1Cl)C(=O)Nc1ccc(S(=O)(=O)Nc2nccs2)cc1 (configuration not stated)	i	i	i	x	i	i	x	x	x	x	x	x
COCCN(C(=O)CNC(=O)c1cccs1)C(C(=O)NC1CCCCC1)c1ccco1 (configuration not stated)	i	i	i	x	x	x	0.00698	0.0041	0.034	0.00695	0.019	0.0113
COc1ccc(CCN=C(N)NS(=O)(=O)c2ccc(C)c(C)c2)cc1OC	i	i	i	x	i	i	x	x	x	x	x	x
Cc1ccc(Cn2c(=S)[nH]c3ccc(N4CCOCC4)cc3c2=O)o1	i	i	i	13.9*	i	i	0.0113	0.00977*	0.0355	u	0.0238	0.0119
